The values that follow come from ChEMBL document CHEMBL4219076, “Synthesis, spectroscopic studies and biological evaluation of acridine derivatives: The role of aggregation on the photodynamic efficiency” (Bioorg Med Chem Lett, 2018).

As usually defined, the pIC50 is the negative decadic logarithm of the IC50, by convention in mol/L.

Series [1] has as its system Hep 3B2. In words: Photocytotoxicity in human Hep3B cells assessed as cell damage preincubated for 1 hr followed by 365 nanometer UV light irradiation for 3 mins by propidium iodide/Hoechst 33342 staining based static cytometry coupled fluorescence microscopic method. It counts as functional. The method, boiled down: (§1)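 Hep3B cells exposed to photosensitizer for 1 h, then irradiated at 365 nm for 3 min. PI-positive cells were quantified by fluorescence microscopy coupled with static cytometry and expressed as percentage of cells, with untreated cells as reference.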

The nature of series [2]: Self-aggregating property assessed as diameter of nanostructure by transmission electron microscopic method. It counts as physicochemical.
The test system of series [3] is HUVEC. In words: Cytotoxicity against HUVEC assessed as reduction in cell viability after 3 hrs under dark condition by MTT assay. In kind it is functional, cell-based. The conditions noted are these: Homo sapiens.
A short description of series [4]: Induction of singlet oxygen production in 90% H2O/CH3CN mixture upon irradiation of 365 nanometer light assessed as oxygenation of 1,5-DHN by UV-Visible spectroscopic method. In kind it is functional. The method, boiled down:
(§2)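 Singlet oxygen generation was followed by oxygenation of 1,5-dihydroxynaphthalene to juglone. Sensitizer solutions were irradiated in quartz cuvettes with 365 nm light.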

A short description of series [5]: Drug uptake in human Hep3B cell nuclear membrane at 10 uM after 1 hr by Draq5 staining based bright field microscopic method. In kind it is ADME, cell membranes. The conditions noted are these: hep 3b2, 1 h.
Series [6] can be described thus: Induction of singlet oxygen production in CH3CN upon irradiation of 365 nanometer light assessed as oxygenation of 1,5-DHN by measuring quantum yield at 33 uM by UV-Visible spectroscopic method. In kind it is functional. A digest of the protocol: as §2
Series [7] concerns HUVEC. In words: Cytotoxicity against HUVEC assessed as reduction in cell viability at 1 to 20 uM incubated for 3 hrs followed by incubation in compound free medium for 21 hrs under dark condition by MTT assay. In kind it is functional, cell-based. The conditions noted are these: Homo sapiens. Background: Tetrazolium dyes change colour on reduction, which living cells bring about.

Series [8] concerns HUVEC. In words: Cytotoxicity against HUVEC assessed as cell viability at 1 to 20 uM after 24 hrs under dark condition by MTT assay relative to control. It counts as functional, Homo sapiens.
Series [9] in a line: Drug uptake in human Hep3B cell endoplasmic reticulum at 10 uM after 1 hr by Draq5 staining based bright field microscopic method. The following applies: hep 3b2, 1 h. In kind it is ADME, subcellular.
A short description of series [10]: Induction of singlet oxygen production in 50% H2O/CH3CN mixture upon irradiation of 365 nanometer light assessed as oxygenation of 1,5-DHN by UV-Visible spectroscopic method. It counts as functional. A digest of the protocol:
as §2

Series [11] has as its system HUVEC. In words: Cytotoxicity against HUVEC assessed as cell viability at 1 to 20 uM after 3 hrs under dark condition by MTT assay relative to control. It counts as functional, Homo sapiens.
Series [12] has as its system Hep 3B2. In words: Cytotoxicity against human Hep3B cells assessed as reduction in cell viability at 1 to 20 uM after 24 hrs under dark condition by MTT assay. In kind it is functional, cell-based.
The nature of series [13]: Self-aggregating property assessed as diameter of nanostructure by scanning electron microscopic method. In kind it is physicochemical.
The nature of series [14]: Induction of singlet oxygen production in H2O upon irradiation of 365 nanometer light assessed as oxygenation of 1,5-DHN by measuring quantum yield at 33 uM by UV-Visible spectroscopic method. In kind it is functional. A digest of the protocol:
as §2

Series [15] can be described thus: Drug uptake in human Hep3B cell lysosome at 10 uM after 1 hr by Draq5 staining based bright field microscopic method. In kind it is ADME, subcellular. The conditions noted are these: hep 3b2, 1 h.
The nature of series [16]: Self-aggregating property assessed as diameter of nanostructure by DLS method. It counts as physicochemical.
Series [17] relates to Hep 3B2. In words: Cytotoxicity against human Hep3B cells assessed as reduction in cell viability after 3 hrs under dark condition by MTT assay. It counts as functional, cell-based.
Series [18] can be described thus: Drug uptake in human Hep3B cell mitochondria at 10 uM after 1 hr by Draq5 staining based bright field microscopic method. The conditions noted are these: hep 3b2, 1 h. In kind it is ADME.
The test system of series [19] is Hep 3B2. In words: Cytotoxicity against human Hep3B cells assessed as reduction in cell viability at 1 to 20 uM incubated for 3 hrs followed by incubation in compound free medium for 21 hrs under dark condition by MTT assay. In kind it is functional, cell-based.
Series [20] concerns Hep 3B2. In words: Photocytotoxicity in human Hep3B cells assessed as cell damage preincubated for 1 hr followed by 365 nanometer UV light irradiation for 3 mins by propidium iodide staining based confocal fluorescence laser scanning microscopic method. In kind it is functional. A digest of the protocol:
(§3)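 Hep3B cells, 30.000 cells/well, exposed to photosensitizer ([…] as printed) for 1 h, then irradiated with a 365 nm UV lamp, 6 W, for 3 min. Damaged or dead cells stained with propidium iodide (1 mM as printed) and imaged by confocal laser scanning microscopy, ex 488 nm, em 500–700 nm. Irradiated control wells received no photosensitizer.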

Series [21] concerns Hep 3B2. In words: Photocytotoxicity in human Hep3B cells assessed as cell damage at 20 uM preincubated for 1 hr followed by 365 nanometer UV light irradiation for 3 mins by propidium iodide/Hoechst 33342 staining based static cytometry coupled fluorescence microscopic method (reference value: 1.25%). In kind it is functional. The method, boiled down:
as §1

In series [22] the test system is HUVEC. In words: Cytotoxicity against HUVEC assessed as reduction in cell viability at 1 to 20 uM after 3 hrs under dark condition by MTT assay. In kind it is functional, cell-based. The following applies: Homo sapiens.
Series [23] concerns Hep 3B2. In words: Photocytotoxicity in human Hep3B cells assessed as cell damage at 10 uM preincubated for 1 hr followed by 365 nanometer UV light irradiation for 3 mins by propidium iodide staining based confocal fluorescence laser scanning microscopic method. It counts as functional. The method, boiled down: as §3
A short description of series [24]: Dark toxicity in human Hep3B cells assessed as cell damage at 20 uM after 1 hr by propidium iodide/Hoechst 33342 staining based static cytometry coupled fluorescence microscopic method (reference value: 1.25%). The conditions noted are these: hep 3b2, 1 h.

Structures are written as SMILES. pIC50: −log10 of the molar value. The source made the active and inactive calls. No cut-off for these calls is given here.

`CC(C)[C@H](NC(=O)c1c2ccccc2nc2ccccc12)C(=O)NCCCCCCCCNC(=O)[C@@H](NC(=O)c1c2ccccc2nc2ccccc12)C(C)C`: the result (with Hep 3B2 [1]; in series [4]; in the series on HUVEC [7]; in series [10]; in the series on Hep 3B2 [19]; in the series on Hep 3B2 [20]) was inactive. Moreover, the Activity in [2] was 135 nm; in the series on HUVEC [3] it was “Dose-dependent effect”; in series [6], 0.96; in the series with HUVEC [8], 27%; in the series on HUVEC [11], 46%; in series [13], 93 nm. Moreover, the Activity in series [14] was 0.01; in [16] it was 122 nm; with Hep 3B2 [17] it was “Dose-dependent effect”. For the same compound, the pIC50 with HUVEC [3] is 4.73; in the series on Hep 3B2 [17], 4.53. The Drug uptake entry in series [5] is on record as “Active”; in [9], “Not Active”; in [15], “Not Active”; in series [18] it was “Not Active”. For the same compound, the result in the series on Hep 3B2 [12] was Active.

With `CCCNC(=O)[C@@H](NC(=O)c1c2ccccc2nc2ccccc12)C(C)C`, the result (in [4]; in [10]; in the series with Hep 3B2 [23]) was Active. In addition, the Activity was 0.97 in series [6]; 8.7% with Hep 3B2 [21]; 0.263 in [14]; 3.38% in [24]; “Not Active” in [16]. The outcome in the series with HUVEC [7], in the series with HUVEC [22], with Hep 3B2 [12] and with Hep 3B2 [19] was inactive.
